Biological target: Protein farnesyltransferase (Rattus norvegicus, UniProt Q02293+Q04631)
Test: Inhibitory concentration against rat brain farnesyltransferase
How it was run: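 Rat brain FTase (40-fold purified), pH 7.4, in 30 mM potassium phosphate, 5 mM phosphate plus 50 mM Hepes, or 50 mM Hepes. Buffer also held 7 mM DTT, 1.2 mM MgCl2 and protease inhibitors. Final substrates were 0.12 μM [1-3H]FPP and 0.1 μM biotinyl-aminoheptanoyl-TKCVIM, with inhibitor varied from DMSO stock. Reaction ran 30 min at 37 °C, was stopped with streptavidin beads, and was counted by scintillation proximity. Generally n = 2.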

`C[C@H](NC(=O)[C@@H](Cc1c[nH]c2ccccc12)NC(=O)[C@H](NC(=O)[C@@H](Cc1ccc(OCc2ccccc2)cc1)NC(=O)[C@@H](Cc1cnc[nH]1)NC(=O)OCc1ccccc1)[C@@H](C)OCc1ccccc1)C(N)=O` showed an IC50 of 15 nM.
`C[C@H](NC(=O)[C@@H](Cc1c[nH]c2ccccc12)NC(=O)[C@@H](COCc1ccccc1)NC(=O)[C@@H](Cc1ccc(OCc2ccccc2)cc1)NC(=O)[C@@H](Cc1cnc[nH]1)NC(=O)OCC1c2ccccc2-c2ccccc21)C(N)=O` showed an IC50 of 1600 nM.
`C[C@H](NC(=O)[C@@H](Cc1c[nH]c2ccccc12)NC(=O)[C@@H](COCc1ccccc1)NC(=O)[C@@H](Cc1ccc(OCc2ccccc2)cc1)NC(=O)C(Cc1c[nH]cn1)NC(=O)OCc1ccccc1)C(N)=O` (stereo partly specified) was tested, and the IC50 was 82 nM.
`C[C@H](NC(=O)[C@@H](Cc1c[nH]c2ccccc12)NC(=O)[C@@H](COCc1ccccc1)NC(=O)[C@H](C)NC(=O)[C@@H](Cc1c[nH]cn1)NC(=O)OCc1ccccc1)C(N)=O` gave an IC50 of 1000 nM.
Molecule `C[C@H](NC(=O)[C@@H](Cc1c[nH]c2ccccc12)NC(=O)[C@@H](COCc1ccccc1)NC(=O)[C@@H](Cc1ccc(OCc2ccccc2)cc1)NC(=O)[C@@H](Cc1c[nH]cn1)NC(=O)[C@@H]1CCC(=O)N1)C(N)=O` has an IC50 greater than 20000 nM.
`C[C@H](NC(=O)[C@@H](Cc1c[nH]c2ccccc12)NC(=O)[C@@H](COCc1ccccc1)NC(=O)[C@@H](Cc1ccc(OCc2ccccc2)cc1)NC(=O)[C@@H](Cc1c[nH]cn1)NC(=O)OC1CCCCC1)C(N)=O` showed an IC50 of 3800 nM.
`C[C@H](NC(=O)[C@@H](Cc1c[nH]c2ccccc12)NC(=O)C(Cc1ccccc1)NC(=O)[C@@H](Cc1ccc(OCc2ccccc2)cc1)NC(=O)[C@@H](Cc1c[nH]cn1)NC(=O)OCc1ccccc1)C(N)=O` (stereo partly specified) gave an IC50 of 130 nM.
`C[C@H](NC(=O)[C@@H](Cc1c[nH]c2ccccc12)NC(=O)[C@@H](COCc1ccccc1)NC(=O)[C@@H](Cc1ccc(OCc2ccccc2)cc1)NC(=O)C(N)CCCNC(=O)OCc1ccccc1)C(N)=O` (stereo partly specified) was tested, and the IC50 was 4700 nM.
`C[C@H](NC(=O)[C@@H](Cc1c[nH]c2ccccc12)NC(=O)[C@@H](COCc1ccccc1)NC(=O)[C@@H](Cc1ccc(OCc2ccccc2)cc1)NC(=O)C(Cc1c[nH]c2ccccc12)NC(=O)OCc1ccccc1)C(N)=O` (stereo partly specified) showed an IC50 greater than 20000 nM.
`COC(=O)[C@H](C)NC(=O)[C@@H](Cc1c[nH]c2ccccc12)NC(=O)[C@@H](COCc1ccccc1)NC(=O)[C@@H](Cc1ccc(OCc2ccccc2)cc1)NC(=O)[C@@H](Cc1cnc[nH]1)NC(=O)OCc1ccccc1` gave an IC50 of 48 nM.
`C[C@H](NC(=O)[C@@H](Cc1c[nH]c2ccccc12)NC(=O)[C@@H](COCc1ccccc1)NC(=O)[C@@H](Cc1ccc(OCc2ccccc2)cc1)NC(=O)C(Cc1ccccc1)NC(=O)OCc1ccccc1)C(N)=O` (stereo partly specified) was tested, and the IC50 was greater than 20000 nM.
`CCNC(=O)[C@H](C)NC(=O)[C@@H](Cc1c[nH]c2ccccc12)NC(=O)[C@@H](COCc1ccccc1)NC(=O)[C@@H](Cc1ccc(OCc2ccccc2)cc1)NC(=O)[C@@H](Cc1c[nH]cn1)NC(=O)OCc1ccccc1` gave an IC50 of 170 nM.
Molecule `C[C@H](NC(=O)[C@@H](Cc1c[nH]c2ccccc12)NC(=O)[C@H](COCc1ccccc1)NC(=O)[C@@H](Cc1ccc(OCc2ccccc2)cc1)NC(=O)[C@@H](Cc1cnc[nH]1)NC(=O)OCc1ccccc1)C(N)=O` has an IC50 of 13000 nM.
`C[C@H](NC(=O)[C@@H](Cc1c[nH]c2ccccc12)NC(=O)[C@@H](COCc1ccccc1)NC(=O)C(CCCCN)NC(=O)[C@@H](Cc1cnc[nH]1)NC(=O)OCc1ccccc1)C(N)=O` (stereo partly specified) showed an IC50 of 1900 nM.
In the case of `C[C@H](NC(=O)[C@@H](Cc1c[nH]c2ccccc12)NC(=O)[C@@H](COCc1ccccc1)NC(=O)C(CCC(N)=O)NC(=O)[C@@H](Cc1cnc[nH]1)NC(=O)OCc1ccccc1)C(N)=O` (stereo partly specified), the IC50 is reported as 54 nM.
Work on `C[C@H](NC(=O)[C@@H](Cc1c[nH]c2ccccc12)NC(=O)[C@@H](CS)NC(=O)[C@@H](Cc1ccc(OCc2ccccc2)cc1)NC(=O)[C@@H](Cc1cnc[nH]1)NC(=O)OCc1ccccc1)C(N)=O` yielded an IC50 of 4 nM.
For `C[C@H](NC(=O)[C@@H](Cc1c[nH]c2ccccc12)NC(=O)[C@@H](CCC(=O)O)NC(=O)[C@@H](Cc1ccc(OCc2ccccc2)cc1)NC(=O)[C@@H](Cc1c[nH]cn1)NC(=O)OCc1ccccc1)C(N)=O`, the IC50 was 200 nM.
In the case of `CC(NC(=O)[C@@H](Cc1c[nH]c2ccccc12)NC(=O)[C@@H](COCc1ccccc1)NC(=O)[C@@H](Cc1ccc(OCc2ccccc2)cc1)NC(=O)[C@@H](Cc1c[nH]cn1)NC(=O)OCc1ccccc1)C(N)=O` (stereo partly specified), the IC50 is reported as 8.5 nM.
`C[C@H](NC(=O)[C@@H](Cc1c[nH]c2ccccc12)NC(=O)[C@@H](COCc1ccccc1)NC(=O)[C@@H](Cc1ccc(OCc2ccccc2)cc1)NC(=O)[C@@H](Cc1cnc[nH]1)NC(=O)OC1CCC1)C(N)=O` gave an IC50 of 3200 nM.
For `C[C@H](NC(=O)[C@@H](Cc1c[nH]c2ccccc12)NC(=O)[C@@H](COCc1ccccc1)NC(=O)[C@@H](Cc1ccc(OCc2ccccc2)cc1)NC(=O)[C@@H](Cc1c[nH]cn1)NC(=O)OCc1ccccc1)C(=O)O`, the IC50 was 48 nM.
Molecule `C[C@H](NC(=O)[C@H](Cc1c[nH]c2ccccc12)NC(=O)[C@@H](COCc1ccccc1)NC(=O)[C@@H](Cc1ccc(OCc2ccccc2)cc1)NC(=O)[C@@H](Cc1cnc[nH]1)NC(=O)OCc1ccccc1)C(N)=O` has an IC50 of 8700 nM.
Work on `C[C@H](NC(=O)[C@@H](Cc1c[nH]c2ccccc12)NC(=O)[C@@H](COCc1ccccc1)NC(=O)[C@@H](Cc1ccc(OCc2ccccc2)cc1)NC(=O)[C@H](Cc1cnc[nH]1)NC(=O)OCc1ccccc1)C(N)=O` yielded an IC50 of 35 nM.
Work on `C[C@H](NC(=O)[C@@H](Cc1c[nH]c2ccccc12)NC(=O)[C@@H](CSCc1ccccc1)NC(=O)[C@@H](Cc1ccc(OCc2ccccc2)cc1)NC(=O)[C@@H](Cc1cnc[nH]1)NC(=O)OCc1ccccc1)C(N)=O` yielded an IC50 of 15 nM.
`C[C@H](NC(=O)[C@@H](Cc1c[nH]c2ccccc12)NC(=O)[C@@H](COCc1ccccc1)NC(=O)[C@@H](CCc1ccccc1)NC(=O)[C@@H](Cc1c[nH]cn1)NC(=O)OCc1ccccc1)C(N)=O` showed an IC50 of 18 nM.
Molecule `CC(NC(=O)[C@@H](COCc1ccccc1)NC(=O)[C@@H](Cc1ccc(OCc2ccccc2)cc1)NC(=O)[C@@H](Cc1cnc[nH]1)NC(=O)OCc1ccccc1)C(=O)N[C@@H](C)C(N)=O` (stereo partly specified) has an IC50 of 250 nM.
`C[C@H](NC(=O)[C@@H](Cc1c[nH]c2ccccc12)NC(=O)[C@@H](COCc1ccccc1)NC(=O)[C@@H](Cc1ccc(OCc2ccccc2)cc1)NC(=O)[C@H](N)Cc1cnc[nH]1)C(N)=O` was tested, and the IC50 was 4500 nM.
For `CC(=O)N[C@H](Cc1cnc[nH]1)C(=O)N[C@H](Cc1ccc(OCc2ccccc2)cc1)C(=O)N[C@H](COCc1ccccc1)C(=O)N[C@H](Cc1c[nH]c2ccccc12)C(=O)N[C@@H](C)C(N)=O`, the IC50 was 10000 nM.
`C[C@H](NC(=O)C(Cc1ccccc1)NC(=O)[C@@H](COCc1ccccc1)NC(=O)[C@@H](Cc1ccc(OCc2ccccc2)cc1)NC(=O)[C@@H](Cc1cnc[nH]1)NC(=O)OCc1ccccc1)C(N)=O` (stereo partly specified) showed an IC50 of 2500 nM.
With `CC(NC(=O)[C@@H](Cc1ccc(OCc2ccccc2)cc1)NC(=O)[C@@H](Cc1c[nH]cn1)NC(=O)OCc1ccccc1)C(=O)N[C@H](Cc1c[nH]c2ccccc12)C(=O)N[C@@H](C)C(N)=O` (stereo partly specified) the IC50 was 1100 nM.
`C[C@H](NC(=O)[C@@H](Cc1c[nH]c2ccccc12)NC(=O)[C@@H](COCc1ccccc1)NC(=O)C(CCC(=O)O)NC(=O)[C@@H](Cc1c[nH]cn1)NC(=O)OCc1ccccc1)C(N)=O` (stereo partly specified) showed an IC50 of 18 nM.
With `C[C@H](NC(=O)[C@@H](Cc1c[nH]c2ccccc12)NC(=O)[C@@H](COCc1ccccc1)NC(=O)C(CC1CCCCC1)NC(=O)[C@@H](Cc1cnc[nH]1)NC(=O)OCc1ccccc1)C(N)=O` (stereo partly specified) the IC50 was 66 nM.

— ChEMBL document CHEMBL1130162, “Structure-activity relationships of cysteine-lacking pentapeptide derivatives that inhibit ras farnesyltransferase” (J Med Chem, 1997)
